Screening data as filed in PubChem BioAssay.
Compounds with a hit are over-represented: about 2.3% of the library has one in this group of screens.
sPLA2-III inh – human group III sPLA2 inhibitors, primary screen, biochemical, QFRET, BODIPY PC-A2 liposome substrate; inhibition, % at 12.2 µM; Group 3 secretory phospholipase A2 (Homo sapiens), Q9NZ20; QFRET BODIPY PC-A2 liposome hydrolysis, fluorescence; 0.56% of 370,000 active;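 active = inhibition above mean plus 3 SD of compounds lying within the high and low control bounds, cut at about 19% in these data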;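 also: 0% = median of test compound wells and 100% = no enzyme DMSO wells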
Target sequence (Q9NZ20 whole entry, looked up): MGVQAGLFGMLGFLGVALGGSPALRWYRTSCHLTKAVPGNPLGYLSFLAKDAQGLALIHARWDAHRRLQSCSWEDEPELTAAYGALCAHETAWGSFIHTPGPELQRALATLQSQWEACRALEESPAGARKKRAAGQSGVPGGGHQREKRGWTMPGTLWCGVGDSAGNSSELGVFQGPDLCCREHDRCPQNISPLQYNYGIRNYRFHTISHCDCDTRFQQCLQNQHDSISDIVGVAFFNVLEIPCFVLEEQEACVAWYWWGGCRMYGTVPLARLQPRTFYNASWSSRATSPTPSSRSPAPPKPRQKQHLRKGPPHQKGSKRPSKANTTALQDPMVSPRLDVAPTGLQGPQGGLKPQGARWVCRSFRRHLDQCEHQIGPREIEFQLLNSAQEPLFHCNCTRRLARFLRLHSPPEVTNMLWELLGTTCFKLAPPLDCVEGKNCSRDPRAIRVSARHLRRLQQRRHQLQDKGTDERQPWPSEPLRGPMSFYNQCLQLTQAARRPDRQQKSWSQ
ASAP1 inh – inhibitors of human ASAP1 ArfGAP activity, primary screen, biochemical, fluorescence polarization. Arf-GAP with SH3 domain, ANK repeat and PH domain-containing protein 1 (Homo sapiens), …. ASAP1-stimulated ARF1 GTP hydrolysis, GDP FP detection. inhibition, % at 16.5 µM. 0.19% of 360,000 active; in the data active = inhibition above about 25%;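 also: 0% = vehicle with enzyme and substrate and 100% = no enzyme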
Calb FLC – C. albicans growth inhibition with fluconazole, primary screen, CaCi-2 strain, Alamar Blue fluorescence | C. albicans CaCi-2 + fluconazole, 48 h | growth inhibition, % (no concentration beside the values) | 0.57% of 300,000 active;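 active = growth inhibition above about 58% in most replicates, limit read from the data, passing the limit was not always enough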;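 also: all wells also contain fluconazole at 8 µg/ml as a sub-toxic cotreatment; 0% = median of DMSO wells and 100% = median of geldanamycin control wells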
SKKanGAS inh – S. pyogenes SKKanGAS growth inhibitors in kanamycin, primary screen, streptokinase expression inhibitor project, SKKanGAS strain, BacTiter-Glo luminescence; 6 h; 1.3% of 300,000 active; AID 1662, 2009; inhibition, % at 7.5 µM;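 active = mean replicate score, as percent of positive control median, at least 50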;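 also: strain carries kanamycin resistance gene driven by streptokinase promoter and grows in 40 µg/ml kanamycin; loss of luminescence reflects streptokinase promoter inhibition or plain growth inhibition; 0% = median of DMSO wells and 100% = positive control at its reference dose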
ARFGAP1 inh – inhibitors of rat ARFGAP1 GAP activity, primary screen, biochemical, fluorescence polarization, GDP tracer. ADP-ribosylation factor GTPase-activating protein 1 (Rattus norvegicus), Q62848. Arfgap1-stimulated ARF1 GTP hydrolysis, GDP FP detection. inhibition, % at 16.5 µM. 0.26% of 360,000 active. AID 651572, 2012;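 active = inhibition above a per-plate limit, mean inhibition of low control wells plus 3 SD, cut at about 25% in these data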;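 also: 0% = DMSO wells with enzyme and 100% = wells lacking Arfgap1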
Target sequence (Q62848 1-136 limits assumed): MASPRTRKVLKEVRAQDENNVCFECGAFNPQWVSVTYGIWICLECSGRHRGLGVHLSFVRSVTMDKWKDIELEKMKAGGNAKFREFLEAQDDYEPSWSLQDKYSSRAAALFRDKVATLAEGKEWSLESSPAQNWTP
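Assay system: purified rat His6-Arfgap1 residues 1-136 (GAP domain); Reagent: human Δ17 ARF1 bound to GTP; Dosing: 16.5 µM single point, 1.26% DMSO; Times: GTP hydrolysis reaction 2 h at 25 °C; Signal: FP, GDP Alexa 633 tracer displaced from anti-GDP antibody, 620/688 nm; Measure: % inhibition from polarization.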
An asterisk follows results filed as active.

How did COC(=O)[C@@]12CCCCC3=C1N(CCC3)C(=O)[C@H]2CC(=O)NCCc1ccccc1OC do in these assays?
sPLA2-III inh: 1

How did Cc1ccc(C(=O)NC(=S)NNC(=O)CC#N)cc1 do in these assays?
sPLA2-III inh: -2; ASAP1 inh: -2; Calb FLC: 109*; SKKanGAS inh: -8; ARFGAP1 inh: -7

What do the screens show for `COc1ccccc1NS(=O)(=O)c1cc([N+](=O)[O-])ccc1N/N=C/c1c(C)[nH]c2ccccc12`?
sPLA2-III inh: -6; ASAP1 inh: -3; Calb FLC: 25; SKKanGAS inh: 31; ARFGAP1 inh: 10

Results for CCOc1ccc(C(=O)NC(=S)Nc2ccc(NC(=O)CC)cc2)cc1[N+](=O)[O-] ?
sPLA2-III inh: 5; ASAP1 inh: 14; Calb FLC: 33; SKKanGAS inh: 53*; ARFGAP1 inh: 14

How did Cc1ccccc1-n1c(-c2ccoc2C)n[nH]c1=S do in these assays?
sPLA2-III inh: 4; ASAP1 inh: -5; Calb FLC: inconclusive; SKKanGAS inh: -10; ARFGAP1 inh: 6

How did O=C(C1CC(=O)N(c2ccc3c(c2)OCCO3)C1)N1CCN(S(=O)(=O)c2cccc(F)c2)CC1 (centres undefined) do in these assays?
sPLA2-III inh: 1; ASAP1 inh: 1; ARFGAP1 inh: -6

What do the screens show for `O=C1CC(N(CCc2ccccc2)C(=S)Nc2ccccc2)C(=O)N1c1ccc(Br)cc1` (centres undefined)?
sPLA2-III inh: -47; ASAP1 inh: 11; Calb FLC: 0; SKKanGAS inh: 69*; ARFGAP1 inh: 13

How did Cc1ccc(-n2c(N)c(-c3nc4ccccc4n3C)sc2=S)cc1 do in these assays?
sPLA2-III inh: 9; ASAP1 inh: 1; Calb FLC: -6; SKKanGAS inh: 50*; ARFGAP1 inh: 0

How did CC1CCC(C(C)C)C(OC(=O)C[n+]2cc(-c3ccc(Cl)cc3)n3c2CCCCC3)C1 (centres undefined) do in these assays?
sPLA2-III inh: -9; ASAP1 inh: 0; Calb FLC: 95*; SKKanGAS inh: 22; ARFGAP1 inh: 2

How did O=C(NNC(=S)NC(=O)c1sc2ccccc2c1Cl)c1ccc(Cl)cc1 do in these assays?
sPLA2-III inh: 9; ASAP1 inh: -1; Calb FLC: -9; SKKanGAS inh: 96*; ARFGAP1 inh: 2

What do the screens show for `Cc1cc(Oc2cnn(C(C)(C)C)c(=O)c2Cl)cc(C(C)C)c1`?
sPLA2-III inh: -6; ASAP1 inh: -3; Calb FLC: -7; SKKanGAS inh: 59*; ARFGAP1 inh: -9

What do the screens show for `Cc1onc(-c2ccccc2)c1C(=O)N/N=C/c1cccs1`?
sPLA2-III inh: 5; ASAP1 inh: 9; Calb FLC: 5; SKKanGAS inh: -2; ARFGAP1 inh: -3

What do the screens show for `O=C(C1CCCN1S(=O)(=O)c1ccccc1[N+](=O)[O-])N1CCc2ccccc2C1` (centres undefined)?
sPLA2-III inh: 2

How did CN(C)c1cccc(/C=C2\CC3(OC(=O)c4ccc(Cl)cc4)CCCN2C3)c1 (centres undefined) do in these assays?
sPLA2-III inh: 19

What do the screens show for `O=C(NCCCl)c1ccc(OCc2ccccc2)cc1Cl`?
sPLA2-III inh: 22*; ASAP1 inh: 10; Calb FLC: -1; SKKanGAS inh: 7; ARFGAP1 inh: 4

Results for CCc1ccc(NC(=O)c2ccc(F)c(S(=O)(=O)NCC3COc4ccccc4O3)c2)cc1 (centres undefined) ?
sPLA2-III inh: -34; ASAP1 inh: 5; Calb FLC: 4; SKKanGAS inh: 50*; ARFGAP1 inh: 12

Results for Nc1ncnc2c1ncn2[C@@H]1O[C@H](C(=O)N[C@@H](CCc2ccccc2)C(=O)N2CCN(C(=O)C(F)(F)F)CC2)[C@@H](O)[C@H]1O ?
sPLA2-III inh: 3; ASAP1 inh: -11; ARFGAP1 inh: 2

What do the screens show for `Cc1cc(N2CCCN(C)CC2)n2nc(C)nc2n1`?
sPLA2-III inh: 13

Results for C#CCNC(=O)C[C@H]1C(=O)N(CC=C)C2=CCCC[C@@]21C(=O)OCC ?
sPLA2-III inh: 4

What do the screens show for `NS(=O)(=O)c1ccc(NC(=O)CN2CCN(Cc3ccccc3)CC2)cc1`?
sPLA2-III inh: 3; ASAP1 inh: 0; Calb FLC: -2; SKKanGAS inh: -4; ARFGAP1 inh: -6

Results for C/C(=N\NC(=O)CCC(=O)Nc1ccc(C)c(C)c1)C1CC1 ?
sPLA2-III inh: -7; ASAP1 inh: -12; Calb FLC: 123*; ARFGAP1 inh: -2

How did C/C(CCC12CC3CC(CC(C3)C1)C2)=N\NC(N)=S do in these assays?
sPLA2-III inh: 7; ASAP1 inh: -7; Calb FLC: 2; SKKanGAS inh: 0; ARFGAP1 inh: -8

What do the screens show for `CCN1/C(=C/c2ccc3ccccc3[n+]2CC)C=Cc2ccccc21`?
sPLA2-III inh: 33*; ASAP1 inh: 1; Calb FLC: 105*; SKKanGAS inh: 52*; ARFGAP1 inh: 1

What do the screens show for `CCOc1cc(/C=C2\C(=O)N(c3nc(-c4ccc(Br)cc4)cs3)N=C2c2ccccc2)ccc1O`?
Calb FLC: inconclusive; SKKanGAS inh: 73*

What do the screens show for `Cc1c(C)c2c(OCC(=O)NC3CC3)cc3c(c2oc1=O)CCC(C)(C)O3`?
sPLA2-III inh: 3; ASAP1 inh: -11; Calb FLC: -2; SKKanGAS inh: -1; ARFGAP1 inh: -10

How did C(#Cc1ccccc1)C[N+]1(CC#Cc2ccccc2)CCCCC1 do in these assays?
sPLA2-III inh: -5; ASAP1 inh: 4; Calb FLC: 82*; SKKanGAS inh: -12; ARFGAP1 inh: -16

Results for CCn1c(SCC(=O)c2ccc(O)c(O)c2)nnc1-c1ccccc1OC ?
sPLA2-III inh: -11; ASAP1 inh: 4; Calb FLC: 96*; SKKanGAS inh: -10; ARFGAP1 inh: -7

How did NC(=O)CCCn1c(C(=O)c2ccc(Cl)cc2)c2ccc([N+](=O)[O-])cc2[n+]1[O-] do in these assays?
sPLA2-III inh: 3; ASAP1 inh: 15; Calb FLC: 43; SKKanGAS inh: 23; ARFGAP1 inh: 10

Results for CC(C)CCOc1cccc(OCC(=O)Nc2ccncc2)c1 ?
sPLA2-III inh: -9; ASAP1 inh: -2; Calb FLC: 108*; SKKanGAS inh: -22; ARFGAP1 inh: 7

What do the screens show for `CCCn1c(=O)c(C(=O)NNS(=O)(=O)c2ccc(Cl)cc2)c(O)c2ccccc21`?
sPLA2-III inh: -14; ASAP1 inh: -14; Calb FLC: 0; SKKanGAS inh: 96*; ARFGAP1 inh: -18

Results for CC(=O)N1CCN(c2ccc(N3CCN(C(C)=O)[C@H](C)C3)c(C)c2)[C@@H](C)C1 ?
sPLA2-III inh: 2; ASAP1 inh: 4; ARFGAP1 inh: 7

Results for O=C(NCCc1ccccc1F)c1cc2ccccn2n1 ?
sPLA2-III inh: -4
